From the EternaBench riboswitch data

Tested on: MS2 coat protein
Experiment: apparent Kd, MS2 coat protein; higher = weaker binding; RNA-MaP array; FMN 200 µM where present
In short: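 SNAP-549-labelled MS2 coat protein, doubled from 0.7 or 1.5 nM to 3 µM, was titrated over designs transcribed by stalled E. coli RNA polymerase on Illumina sequencing-chip clusters. Titrations were run without and then with constant ligand in 100 mM Tris-HCl pH 7.5, 80 mM KCl, 4 mM MgCl2, BSA, DTT, yeast tRNA and Tween-20. The apparent Kd is the median of filtered per-cluster fits to green signal normalised to red-channel RNA signal and control-cluster median Fmax.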

[1] = designed as: OFF switch for flavin mononucleotide, no ligand
[2] = ligand present: flavin mononucleotide, designed as: OFF switch for flavin mononucleotide
[3] = designed as: ON switch for flavin mononucleotide, no ligand
[4] = ligand present: flavin mononucleotide, designed as: ON switch for flavin mononucleotide

Sequence | apparent Kd [1] [nM] | apparent Kd [2] [nM] | apparent Kd [3] [nM] | apparent Kd [4] [nM]
CCGGAAAUGCAGGAUAUCGUAUCGGAAACGAUACGAGAAGGGUAUACAUGAGGAUCACCCAUGUGUCCUACCGG | 22.6 | 21.4 |  | 
GUUCUUCCUGUGAGGAUAUCCAUGUGUCGGUUUGUGGAGAAGGUACAUGAGGAUCACCCAUGUCACCCGCGUUA | 14.7 | 17.7 |  | 
AGAGCCUCGUGAGGAUAUACAUGAGGAUCACCCAUGUAAUAAAGUGAACGGAGGAAACUCCGAAUGUAGAAGGCACGAGGCUCA | 44.5 | 391 |  | 
GGAUCGAAUGUGAGGAUAUACCUAUGGAAACAUAGGUAGAAGGCACAUGAGGAUCACCCAUGUCCUAACGGUCC | 419 | 456 |  | 
UUAUUAUGUGUAGGAUAUGCAUAUUAUUAUUAUGCAGAAGGACAUGAGGAUCACCCAUGUAUAUUAUUAUUAUAUAUUAUAUAU | 30.9 | 46.2 |  | 
AGAAAACAUGAGGAUCACCCAUGUAAGGAUAUGCUAAGGGUGGCUUCGGCCACCCAAUGCAGAAGGUACAAAUA | 49.6 | 59.7 |  | 
UCGGAGAAAGGAUAUACACCAAGGGUAUAGUAGGAUCCUGGACAUGAGGAUCACCCAUGUAGAAGGUUCACUGC | 60.1 | 31.1 |  | 
CGUCCACAUGAGGAUCACCCAUGUUAGGAUAUAAACGCCGUAGUCCAAGGACGGGCCUUUAGAAGGAGCGCGGG | 13.9 | 25.6 |  | 
UAAAUGUCAGGAUAUUGUUAAUUUAGUUGUUUGUAUUAGUUCGAGAAGGGACAUGAGGAUCACCCAUGUUGUUU | 28.9 | 31.1 |  | 
AGGUCACAUGAGGAUCACCCAUGUCAGGAUAUCGUCACUGGAGCUGCGGCUCCAGUGACGAGAAGGGAUAAUUA | 45.5 | 70.5 |  | 
UCAUAACAUGAGGAUCACCCAUGUGAGGAUAUGAUACUAUGUACUUCGGUACAUAGUAUCAGAAGGCACAUACU | 85 | 316 |  | 
AAGACGUGGGAAGGAUAUCUGGAAUAUCGGUCGAGAGAAGGUCCCUCGACAUGAGGAUCACCCAUGUAACACGGUCUACCGUGG |  |  | 472 | 280
ACAAUAAACUAGAAGGUGGUGAUACAUGAGGAUCACCCAUGUAUAGUACUGAGGAUAUGGAUGAUUGAAGUGAAUAUCGUAGCA |  |  | 111 | 86
CAAUUUAUAACAGGAUAUAUAAUACAAUGAUUAAUAGAAGGGUUUAAUACAUGAGGAUCACCCAUGUCAUGUGUCAUAAUUACC | 40.1 | 32 |  | 
AAUAUAGAGCUGGAAAUAAACUCAACAUGAGGAUCACCCAUGUAGGAUAUCAGCACGAUAAGUGCUGAGAAGGACAUCCAGCUC | 16.7 | 17.1 |  | 
UUGGCACAUGAGGAUCACCCAUGUUAGGAUAUUGUGGCAGAAACAGCUGGGAAACGCACGAGAAGGGACACAUA | 33.4 | 38.5 |  | 
CUGCUGAAGCUUUGCUUUAGUCGUACAUGAGGAUCACCCAUGUAGGAUAUGGUAGGCUUUGCUUACUAGAAGGAUAGAGUGGUC | 52.6 | 27.6 |  | 
AUCGUGUGAGGAUAUCGAUGUUGGACGUCUAGGUCUGAGCGCGAGAAGGCACAUGAGGAUCACCCAUGUAAUGG | 272 | 350 |  | 
UUUGCAUUCCGAGGAUAUUCAUAUAAUAAAUAAACAUGAGGAUCACCCAUGUGGCGAAAGCCUAGGGAGAAGGCGGUUUGCUUU |  |  | 139 | 25.7

Sequence | apparent Kd [1] [nM] | apparent Kd [2] [nM] | apparent Kd [3] [nM] | apparent Kd [4] [nM]
AGUUACAGGAUAGGAUAUGGCGUGACAUGGCUGCCAGAAGGAUCCUCGGGAACAUGAGGAUCACCCAUGUGACCGUGUCGAGUC |  |  | 126 | 170
UCAAAUACUGAGGAUAUAACGACUGAAUCCGCGUUAGAAGGUAGUACAUGAGGAUCACCCAUGUCAACCAGAGG |  | 18.7 |  | 
AAUCCACAUGAGGAUCACCCAUGUGAGGAUAUGAUACUAUGUACUUCGGUACAUAGUAUCAGAAGGCACAGGUC | 23.6 | 51.6 |  | 
CCGGCUUAGUAGGAUAUAGGAGUCGAUAGACACCUAGAAGGACUAACAUGAGGAUCACCCAUGUGUCCUACCGG | 14.3 | 29.3 |  | 
AAGAAGUGAGGAUAUGCUGCUCGUCACUUGCGUGAUGAGUAGCAGAAGGCACAUGAGGAUCACCCAUGUGAAAA | 26 | 43.3 |  | 
GCCGAAUGAACAUGAGGAUCACCCAUGUACAGGAAACUGAAUGAGGAUAUCCAUAGCAAAGCUAUGGAGAAGGCAUGGGUCGGC |  |  | 465 | 99.7
CUCAUGUGAGGAUAUCAGUAGUAAAAAAAUAAAAUUACUACUGAGAAGGCACAUGAGGAUCACCCAUGUGCAAA | 95.9 | 105 |  | 
ACAUGAGGAUCACCCAUGUCACUUUUACAUGGGUAUAUAAGCGAGGAUAUGCAUAUACCCUGGGUGCAGAAGGCGCUUUUUUAA | 74.5 | 105 |  | 
UUGCGGUAGGAGAAGGACAGAGGCUUCAUUACAUACAUGAGGAUCACCCAUGUAGGAUAUCCUACCUCACGCGGCCUCCUCCUG | 6.9 | 10.3 |  | 
AAAACGGCGCAUCCCGCGCCAACUACAGAAGGCCAACAUGAGGAUCACCCAUGUACAAACUAGAUGGAGGAUAUGUAGGUUCUA |  |  | 5.18 | 4.2
UUCGCUAAGGUGUAGCGAGACUUGCAAGAAGGGUGAUGCACAUGAGGAUCACCCAUGUAAGCCUUACAGGAUAUUGCUUGCCGA |  |  | 600 | 220
UCGUACUUUCGAGGAUAUCGGUGAUAUAUAUUACGAGAAGGCGAUUGUUUGUUUUACGUCUUAGACAUGAGGAUCACCCAUGUA |  |  | 40.4 | 30.5
UUUUUGUCAGGAUAUGAGUAGUAGAACAAUAGUACUACUACUCAGAAGGGACAUGAGGAUCACCCAUGUUCCUC | 15.2 | 54.1 |  | 
GGAUAGGACAGAGGAUAUACGUGCUAGAGAUACUAGCAAAAUUUCCUCACAUGAGGAUCACCCAUGUAGAAGGAUGUCCUAUCG | 5.3 | 7.61 |  | 
UCAUCGGCAGGAUAUACGAAAGGAGAACUUCUGCGCAAGAUACAUGAGGAUCACCCAUGUAGAAGGGUCGUAUG | 27.8 | 88.7 |  | 
CGGCGCUGUCGAGAGGAUAUGCGGUGAUGGACAUGAGGAUCACCCAUGUUAGCGAUAGCAUCACGGUAGAAGGCUCUACGGCUUG |  |  | 46.3 | 15.5
UCCGAACAUGAGGAUCACCCAUGUGAGGAUAUAGACGUGAAUUAAACACGUAACAAAACUAGAAGGCACUGGGC | 14.7 | 13.2 |  | 
ACAUGAGGAUCACCCAUGUGGAGUGAAGAAGGUAGAUACUUAUGACUCUCCCAUGUACAUAGGACUGAGGAUAUUCUAAUAAUU |  |  | 30.8 | 24
